Measurements as given in ChEMBL document CHEMBL1131316, “Potent antagonists of somatostatin: synthesis and biology” (J Med Chem, 1998).
Positions of bridges follow the written chain, without caps; N, C: chain ends. Non-standard residues stand in square brackets, D forms with d. Residues, ends and D or L forms follow the SMILES beside them. dBip = N[C@H](Cc1ccc(-c2ccccc2)cc1)C(=O)O; dPhe(4-Cl) = N[C@H](Cc1ccc(Cl)cc1)C(=O)O; 2Nal = N[C@@H](Cc1ccc2ccccc2c1)C(=O)O; d2Nal = N[C@H](Cc1ccc2ccccc2c1)C(=O)O; 3Pal = N[C@@H](Cc1cccnc1)C(=O)O

Key:
[1] = target: Somatostatin receptor type 1 (Homo sapiens, UniProt P30872); test: Binding affinity towards cloned human somatostatin 1 (hsst) receptor
Chain of Somatostatin receptor type 1 (P30872 whole entry): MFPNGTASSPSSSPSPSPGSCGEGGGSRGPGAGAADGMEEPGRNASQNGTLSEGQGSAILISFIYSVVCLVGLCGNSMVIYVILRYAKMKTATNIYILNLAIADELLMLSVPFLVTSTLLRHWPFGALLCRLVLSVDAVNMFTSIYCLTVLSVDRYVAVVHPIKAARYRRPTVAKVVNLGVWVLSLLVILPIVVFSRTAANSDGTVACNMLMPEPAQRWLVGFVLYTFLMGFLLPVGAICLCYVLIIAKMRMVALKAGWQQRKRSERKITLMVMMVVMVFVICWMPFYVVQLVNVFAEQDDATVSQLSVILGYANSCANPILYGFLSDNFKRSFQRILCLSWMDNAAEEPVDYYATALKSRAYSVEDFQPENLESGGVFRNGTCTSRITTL
Summary of the method: (§1)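 Membranes from CHO-K1 cells stably transfected with the human receptor subtype (calcium phosphate transfection, G418 selection), homogenised and washed in Tris-HCl. Separated by filtration on PEI-soaked GF/C filters; nonspecific binding with 1.0 µM SRIF.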

[2] = target: Somatostatin receptor type 4 (Homo sapiens, UniProt P31391); test: Binding affinity towards cloned human somatostatin 4 (hsst) receptor
Chain of Somatostatin receptor type 4 (P31391 whole entry): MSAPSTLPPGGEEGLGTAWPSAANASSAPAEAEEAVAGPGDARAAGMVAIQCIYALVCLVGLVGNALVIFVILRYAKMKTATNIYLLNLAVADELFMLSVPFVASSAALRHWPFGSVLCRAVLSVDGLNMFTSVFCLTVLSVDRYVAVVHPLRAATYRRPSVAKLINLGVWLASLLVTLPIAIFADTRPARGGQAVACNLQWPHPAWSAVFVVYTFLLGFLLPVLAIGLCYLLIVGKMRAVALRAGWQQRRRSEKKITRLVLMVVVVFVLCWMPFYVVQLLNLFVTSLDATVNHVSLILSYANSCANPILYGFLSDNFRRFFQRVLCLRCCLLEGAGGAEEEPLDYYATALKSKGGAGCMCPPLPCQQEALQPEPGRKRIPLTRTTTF

[3] = target: Somatostatin receptor type 3 (Homo sapiens, UniProt P32745); test: Binding affinity towards cloned human somatostatin 3 (hsst) receptor; summary of the method: as §1
Chain of Somatostatin receptor type 3 (P32745 whole entry): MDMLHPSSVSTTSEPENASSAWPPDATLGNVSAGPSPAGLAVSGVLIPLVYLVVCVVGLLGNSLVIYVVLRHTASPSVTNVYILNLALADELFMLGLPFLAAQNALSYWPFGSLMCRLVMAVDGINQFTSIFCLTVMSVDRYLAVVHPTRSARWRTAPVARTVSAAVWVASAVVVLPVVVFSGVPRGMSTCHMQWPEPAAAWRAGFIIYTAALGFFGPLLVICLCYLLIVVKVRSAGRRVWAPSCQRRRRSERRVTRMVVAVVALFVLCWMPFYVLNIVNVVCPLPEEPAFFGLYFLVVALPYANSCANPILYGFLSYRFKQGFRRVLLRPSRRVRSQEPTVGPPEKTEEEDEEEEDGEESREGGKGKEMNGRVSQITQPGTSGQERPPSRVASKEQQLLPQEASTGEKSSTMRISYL

Somatostatin receptor = test: Compound was tested for in vitro SRIF inhibition of GH release in rats; type: functional
Summary of the method: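 Adult male rat anterior pituitary cells, dispersed with trypsin/DNase, cultured 4-5 days. Then 3 h at 37 °C in medium 199 with 1% BSA, GHRH(1-29)NH2 1 nM and SRIF 1 nM, with analogue at six doses (up to 10 µM, some to 100 µM), triplicate wells. GH in medium measured by double-antibody RIA. Antagonist IC50 taken from n separate dose-response curves.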

[4] = target: Somatostatin receptor type 2 (Homo sapiens, UniProt P30874); test: Binding affinity towards cloned human somatostatin 2 (hsst) receptor; summary of the method: as §1
Chain of Somatostatin receptor type 2 (P30874 whole entry): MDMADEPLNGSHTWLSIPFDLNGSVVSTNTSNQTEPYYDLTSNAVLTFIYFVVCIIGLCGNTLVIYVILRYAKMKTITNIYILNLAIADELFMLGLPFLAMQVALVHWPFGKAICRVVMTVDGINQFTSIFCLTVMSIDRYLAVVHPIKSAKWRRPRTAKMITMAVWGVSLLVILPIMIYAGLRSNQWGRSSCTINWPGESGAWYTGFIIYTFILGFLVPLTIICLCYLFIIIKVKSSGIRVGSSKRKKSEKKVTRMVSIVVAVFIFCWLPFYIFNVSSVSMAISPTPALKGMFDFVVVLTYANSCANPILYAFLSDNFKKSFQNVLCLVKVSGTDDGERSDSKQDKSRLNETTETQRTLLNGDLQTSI

[5] = target: Somatostatin receptor type 5 (Homo sapiens, UniProt P35346); test: Binding affinity towards cloned human somatostatin 5 (hsst) receptor; summary of the method: as §1
Chain of Somatostatin receptor type 5 (P35346 whole entry): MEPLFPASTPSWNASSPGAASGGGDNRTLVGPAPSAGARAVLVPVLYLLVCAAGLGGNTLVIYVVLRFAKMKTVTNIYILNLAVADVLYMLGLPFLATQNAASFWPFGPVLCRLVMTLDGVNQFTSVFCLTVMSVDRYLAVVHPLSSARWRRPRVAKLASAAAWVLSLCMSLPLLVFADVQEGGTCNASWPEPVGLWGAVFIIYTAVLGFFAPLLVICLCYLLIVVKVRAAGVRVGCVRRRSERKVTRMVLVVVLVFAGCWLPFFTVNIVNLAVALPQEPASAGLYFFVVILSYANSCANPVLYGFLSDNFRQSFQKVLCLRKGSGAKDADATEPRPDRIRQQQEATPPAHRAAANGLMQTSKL

Q: For CC(C)[C@@H]1NC(=O)[C@H](CCCCN)NC(=O)[C@@H](Cc2c[nH]c3ccccc23)NC(=O)[C@H](Cc2c[nH]cn2)NC(=O)[C@H](NC(=O)[C@@H](N)Cc2ccc3ccccc3c2)CSSC[C@@H](C(=O)N[C@@H](Cc2ccc3ccccc3c2)C(N)=O)NC1=O (H-[2Nal][dC]H[dW]KVC[2Nal]-NH2; disulfide 2-7), which IC50 [1] is on record?
A: 1 µM

Q: And the IC50 [2]?
A: 0.943 µM

Q: And the IC50 [3]?
A: 0.068 µM

Q: And the IC50 (Somatostatin receptor)?
A: 0.053 µM

Q: And the Ki [4]?
A: 0.0825 µM

Q: What about the Ki [5] of the same molecule?
A: 0.501 µM

Q: CC(C)[C@H](NC(=O)[C@H](CCCCN)NC(=O)[C@@H](Cc1c[nH]c2ccccc12)NC(=O)[C@H](Cc1ccc(O)cc1)NC(=O)[C@@H](Cc1ccc(Cl)cc1)NC(=O)[C@@H](N)Cc1ccc2ccccc2c1)C(=O)N[C@@H](Cc1ccccc1)C(=O)N[C@H](C(N)=O)[C@@H](C)O (H-[2Nal][dPhe(4-Cl)]Y[dW]KVFT-NH2) was tested. Which IC50 [1] did it give?
A: 1 µM

Q: And the IC50 [2]?
A: 2.84 µM

Q: What about the IC50 [3] of the same molecule?
A: 1.13 µM

Q: What about the IC50 (Somatostatin receptor) of the same molecule?
A: 3.03 µM

Q: And the Ki [4]?
A: 0.706 µM

Q: And the Ki [5]?
A: 1.84 µM

Q: With CC(C)[C@@H]1NC(=O)[C@H](CCCCN)NC(=O)[C@@H](Cc2c[nH]c3ccccc23)NC(=O)[C@H](Cc2cccnc2)NC(=O)[C@H](NC(=O)[C@@H](N)Cc2ccccc2)CSSC[C@@H](C(=O)N[C@@H](Cc2ccc3ccccc3c2)C(N)=O)NC1=O (H-F[dC][3Pal][dW]KVC[2Nal]-NH2; disulfide 2-7) as the molecule, how does the IC50 [1] read?
A: 0.535 µM

Q: And the IC50 [2]?
A: 1 µM

Q: What about the IC50 [3] of the same molecule?
A: 0.373 µM

Q: What about the IC50 (Somatostatin receptor) of the same molecule?
A: 0.058 µM

Q: What about the Ki [4] of the same molecule?
A: 0.123 µM

Q: And the Ki [5]?
A: 0.769 µM

Q: Which results are given for CC(C)[C@@H]1NC(=O)[C@H](CCCCN)NC(=O)[C@@H](Cc2c[nH]c3ccccc23)NC(=O)[C@H](Cc2ccc(O)cc2)NC(=O)[C@@H](NC(=O)[C@H](N)Cc2ccc3ccccc3c2)CSSC[C@H](C(=O)N[C@@H](Cc2ccc3ccccc3c2)C(N)=O)NC1=O (stereo in doubt; 23)?
A: IC50 [1]: 0.494 µM; IC50 [2]: 0.312 µM; IC50 [3]: 0.292 µM; IC50 (Somatostatin receptor): 1.36 µM; Ki [4]: 0.0685 µM; Ki [5]: 0.744 µM

Q: Which IC50 [1] does the source give for C[C@@H](O)[C@H](NC(=O)[C@@H]1CSSC[C@@H](NC(=O)[C@@H](N)Cc2ccc(O)cc2)C(=O)N[C@@H](Cc2cccnc2)C(=O)N[C@H](Cc2c[nH]c3ccccc23)C(=O)N[C@@H](CCCCN)C(=O)N[C@@H]([C@@H](C)O)C(=O)N1)C(N)=O here?
A: 1 µM

Q: What about the IC50 [2] of the same molecule?
A: 1 µM

Q: What about the IC50 [3] of the same molecule?
A: 1.38 µM

Q: And the IC50 (Somatostatin receptor)?
A: 98.65 µM

Q: What about the Ki [4] of the same molecule?
A: 1 µM

Q: C[C@@H](O)[C@@H]1NC(=O)[C@H](CCCCN)NC(=O)[C@@H](Cc2c[nH]c3ccccc23)NC(=O)[C@H](Cc2ccc(O)cc2)NC(=O)[C@H](NC(=O)[C@H](N)Cc2ccc3ccccc3c2)CSSC[C@@H](C(=O)N[C@@H](Cc2ccc3ccccc3c2)C(N)=O)NC1=O was tested. Which IC50 [1] did it give?
A: 1.04 µM

Q: What about the IC50 [2] of the same molecule?
A: 0.605 µM

Q: And the IC50 (Somatostatin receptor)?
A: 180 µM

Q: And the Ki [4]?
A: 0.202 µM

Q: CC(C)[C@@H]1NC(=O)[C@H](CCCCN)NC(=O)[C@@H](Cc2c[nH]c3ccccc23)NC(=O)[C@H](Cc2ccc(O)cc2)NC(=O)[C@H](NC(=O)[C@@H](N)Cc2ccc3ccccc3c2)CSSC[C@@H](C(=O)NC(C)(C)C)NC1=O was tested. Which IC50 (Somatostatin receptor) did it give?
A: 108.6 µM

Q: For CC(C)[C@@H]1NC(=O)[C@H](CCCCN)NC(=O)[C@@H](Cc2c[nH]c3ccccc23)NC(=O)[C@H](Cc2ccc(O)cc2)NC(=O)[C@H](NC(=O)[C@H](N)Cc2ccc3ccccc3c2)CSSC[C@H](C(=O)N[C@H](Cc2ccc3ccccc3c2)C(N)=O)NC1=O, which IC50 (Somatostatin receptor) is on record?
A: 0.375 µM

Q: What does the source list for CC(=O)N[C@@H](Cc1ccc2ccccc2c1)C(=O)N[C@@H]1CSSC[C@@H](C(=O)N[C@@H](Cc2ccc3ccccc3c2)C(N)=O)NC(=O)[C@H](C(C)C)NC(=O)[C@H](CCCCN)NC(=O)[C@@H](Cc2c[nH]c3ccccc23)NC(=O)[C@H](Cc2ccc(O)cc2)NC1=O (Ac-[2Nal][dC]Y[dW]KVC[2Nal]-NH2; disulfide 2-7)?
A: IC50 [1]: 1.02 µM; IC50 [2]: 1 µM; IC50 [3]: 0.144 µM; IC50 (Somatostatin receptor): 0.0567 µM; Ki [4]: 0.0482 µM; Ki [5]: 0.13 µM

Q: How did the IC50 [1] turn out when CC(C)[C@@H]1NC(=O)[C@H](CCCCN)NC(=O)[C@@H](Cc2c[nH]c3ccccc23)NC(=O)[C@H](Cc2cccnc2)NC(=O)[C@H](NC(=O)[C@@H](N)Cc2ccc3ccccc3c2)CSSC[C@@H](C(=O)N[C@@H](Cc2ccc3ccccc3c2)C(N)=O)NC1=O (H-[2Nal][dC][3Pal][dW]KVC[2Nal]-NH2; disulfide 2-7) was run?
A: 0.506 µM

Q: What about the IC50 [2] of the same molecule?
A: 1 µM

Q: And the IC50 [3]?
A: 0.171 µM

Q: What about the IC50 (Somatostatin receptor) of the same molecule?
A: 0.0151 µM

Q: What about the Ki [4] of the same molecule?
A: 0.0759 µM

Q: And the Ki [5]?
A: 0.524 µM

Q: Which IC50 [1] does the source give for CC(C)[C@H](NC(=O)[C@H](CCCCN)NC(=O)[C@@H](Cc1c[nH]c2ccccc12)NC(=O)[C@H](Cc1ccc(O)cc1)NC(=O)[C@@H](Cc1ccc(Cl)cc1)NC(=O)[C@H](N)Cc1ccc2ccccc2c1)C(=O)N[C@@H](Cc1ccccc1)C(=O)N[C@H](C(N)=O)[C@@H](C)O (H-[d2Nal][dPhe(4-Cl)]Y[dW]KVFT-NH2) here?
A: 1 µM

Q: What about the IC50 [2] of the same molecule?
A: 1 µM

Q: And the IC50 [3]?
A: 0.0899 µM

Q: And the IC50 (Somatostatin receptor)?
A: 3.96 µM

Q: What about the Ki [4] of the same molecule?
A: 0.144 µM

Q: What about the Ki [5] of the same molecule?
A: 0.0216 µM

Q: How did the IC50 (Somatostatin receptor) turn out when CC(C)[C@@H]1NC(=O)[C@H](CCCCN)NC(=O)[C@@H](Cc2c[nH]c3ccccc23)NC(=O)[C@H](Cc2cccnc2)NC(=O)[C@H](NC(=O)[C@@H](N)Cc2ccc3ccccc3c2)CSSC[C@@H](C(=O)N[C@@H](Cc2cccc(-c3ccccc3)c2)C(N)=O)NC1=O was run?
A: 0.056 µM

Q: For CC(C)[C@@H]1NC(=O)[C@H](CCCCN)NC(=O)[C@@H](Cc2c[nH]c3ccccc23)NC(=O)[C@H](Cc2ccc(O)cc2)NC(=O)[C@H](NC(=O)[C@@H](N)Cc2ccc3ccccc3c2)CSSC[C@@H](C(=O)N[C@H](Cc2ccc3ccccc3c2)C(N)=O)NC1=O, which IC50 [1] is on record?
A: 1 µM

Q: And the IC50 [2]?
A: 1 µM

Q: And the IC50 [3]?
A: 2.28 µM

Q: And the IC50 (Somatostatin receptor)?
A: 0.28 µM

Q: And the Ki [4]?
A: 0.0461 µM

Q: What about the Ki [5] of the same molecule?
A: 1.25 µM

Q: Which results are given for CC(C)[C@@H]1NC(=O)[C@H](CCCCN)NC(=O)[C@@H](Cc2c[nH]c3ccccc23)NC(=O)[C@H](Cc2ccc(O)cc2)NC(=O)[C@H](NC(=O)[C@H](N)Cc2ccc(-c3ccccc3)cc2)CSSC[C@@H](C(=O)N[C@@H](Cc2ccc3ccccc3c2)C(N)=O)NC1=O (H-[dBip][dC]Y[dW]KVC[2Nal]-NH2; disulfide 2-7)?
A: IC50 [1]: 1.44 µM; IC50 [2]: 1 µM; IC50 [3]: 0.466 µM; IC50 (Somatostatin receptor): 0.81 µM; Ki [4]: 0.793 µM; Ki [5]: 0.243 µM

Q: What does the source list for C[C@@H](O)[C@H](NC(=O)[C@@H]1CSSC[C@@H](NC(=O)[C@@H](N)Cc2ccccc2)C(=O)N[C@@H](Cc2cccnc2)C(=O)N[C@H](Cc2c[nH]c3ccccc23)C(=O)N[C@@H](CCCCN)C(=O)N[C@@H]([C@@H](C)O)C(=O)N1)C(N)=O?
A: IC50 [1]: 1 µM; IC50 [2]: 1 µM; IC50 [3]: 0.934 µM; IC50 (Somatostatin receptor): 0.905 µM; Ki [4]: 0.291 µM; Ki [5]: 2.36 µM
